# T cruzi inh – inhibitors of intracellular T. cruzi growth, primary screen, luminescence, NIH3T3 host cells. AID 1885, 2009. inhibition, % (test concentration not listed). T. cruzi beta-gal in NIH3T3, 90 h. hit rate 1.4% among 300,000;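 active means mean inhibition across valid replicates above about 55%, limit read from the data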;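 further: signal also drops with host cell toxicity which is not excluded here; 0% = plate median of DMSO wells and 100% = zero luminescence signal; higher percent means less beta-gal luminescence so fewer parasites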
#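 Material: NIH/3T3 host cells with β-galactosidase reporter T. cruzi; Input: 5,000 host fibroblasts per well; Medium: DMEM, 2% fetal bovine serum; Compound: 50 nL DMSO compound solution per well; Schedule: 3 h host attachment, then at least 90 h co-culture; Detection: luminescent β-galactosidase signal after 60 min lysis.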
# CSC inhib – cancer stem cell viability inhibitors, primary screen, luminescence; cancer stem cell-like cells viability; inhibition, % at 7.5 µM; hit rate 1.1% among 300,000; in the data active means inhibition above about 75%; tested in HMLE shEcad cells
# NALP3 yeast inh – NALP3 inflammasome inhibitors in reconstituted yeast, primary screen, luminescence, uHTS | hit rate 0.39% among 330,000 | inhibition, % at 10 µM | Yeast reconstituted NLRP3/ASC/caspase-1, beta-gal luminescence, 24 h;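 active means inhibition of 50% or more; inactive means inhibition below 50%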;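 further: plate controls were induced DMSO wells for no effect and uninduced yeast grown without galactose for full effect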
# Calb FLC – C. albicans growth inhibition with fluconazole, primary screen, CaCi-2 strain, Alamar Blue fluorescence; C. albicans CaCi-2 + fluconazole, 48 h; growth inhibition, % (concentration not given with the values); hit rate 0.57% among 300,000; AID 1979, 2009;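 active means growth inhibition above about 58% in most replicates, limit read from the data, passing the limit was not always enough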;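 further: all wells also contain fluconazole at 8 µg/ml as a sub-toxic cotreatment; 0% = median of DMSO wells and 100% = median of geldanamycin control wells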
# Beta apoptosis – inhibitors of cytokine-induced beta cell apoptosis, primary screen, luminescence; INS-1E cytokine-induced death, ATP luminescence, 48 h; percent of positive-control rescue, neutral wells zero; protection from apoptosis, % (no concentration beside the values); hit rate 0.8% among 300,000;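 active means Every replicate reaches about 75%, or at least half do and their mean reaches it too, limit read from the data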;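 further: 0% = cytokine-treated negative control wells and 100% = positive control rescue; higher means more ATP so stronger rescue from cytokine killing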
# Mdm2-MdmX inh – inhibitors of human Mdm2-MdmX association, primary screen, cell-based, luminescence, split luciferase, SaOS-2, uHTS. hit rate 3% among 330,000. Protein Mdm4 (Homo sapiens) + E3 ubiquitin-protein ligase Mdm2 (Homo sapiens), …. SaOS-2 split-luciferase Mdm2/MdmX complementation. inhibition, % at 8 µM;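 active means inhibition of at least 50% at 8 µM in the primary screen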
# Target sequence (O15151 whole entry, looked up): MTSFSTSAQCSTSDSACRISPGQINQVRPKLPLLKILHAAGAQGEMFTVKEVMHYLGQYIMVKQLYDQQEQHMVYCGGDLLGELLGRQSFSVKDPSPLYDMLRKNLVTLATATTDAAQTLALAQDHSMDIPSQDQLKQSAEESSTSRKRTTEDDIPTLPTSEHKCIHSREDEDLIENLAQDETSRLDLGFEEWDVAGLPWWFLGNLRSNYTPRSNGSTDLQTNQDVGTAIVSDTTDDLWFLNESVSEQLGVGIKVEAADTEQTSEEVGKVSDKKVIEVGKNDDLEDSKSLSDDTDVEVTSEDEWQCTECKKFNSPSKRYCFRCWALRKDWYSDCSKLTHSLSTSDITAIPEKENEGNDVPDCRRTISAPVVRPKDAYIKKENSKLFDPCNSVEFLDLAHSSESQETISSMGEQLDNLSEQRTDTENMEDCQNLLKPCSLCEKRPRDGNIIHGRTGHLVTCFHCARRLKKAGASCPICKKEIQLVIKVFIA
# Target sequence (Q00987 whole entry, looked up): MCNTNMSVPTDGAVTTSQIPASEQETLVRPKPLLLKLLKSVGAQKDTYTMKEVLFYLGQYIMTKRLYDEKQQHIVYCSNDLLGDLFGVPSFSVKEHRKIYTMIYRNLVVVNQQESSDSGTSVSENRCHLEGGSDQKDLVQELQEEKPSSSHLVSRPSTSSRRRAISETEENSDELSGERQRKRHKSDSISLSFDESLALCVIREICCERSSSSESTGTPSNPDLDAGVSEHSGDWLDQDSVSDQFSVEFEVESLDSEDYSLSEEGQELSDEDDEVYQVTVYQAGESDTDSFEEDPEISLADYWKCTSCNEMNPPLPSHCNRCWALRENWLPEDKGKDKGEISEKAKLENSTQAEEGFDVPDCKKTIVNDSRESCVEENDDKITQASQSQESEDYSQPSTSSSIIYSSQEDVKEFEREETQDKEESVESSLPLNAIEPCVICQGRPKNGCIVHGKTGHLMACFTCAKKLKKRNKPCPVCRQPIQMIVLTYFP
# Mdm2 MdmX conf – Mdm2-MdmX complex disruptors, retested hits, confirmation, luminescence, single concentration; shares compounds with Mdm2-MdmX inh; Mdm2-MdmX binding, luminescent assay; inhibition, % at 8 µM; hit rate 55% among 10,000; AID 489028, 2010; in the data active means inhibition above about 40%
# FLuc counter – full-length luciferase signal inhibition, confirmation, counter-screen for Mdm2/MdmX interaction inhibitor project, cell-based, single concentration, SaOS-2. inhibition, % at 8 µM. SaOS-2 full-length luciferase counterscreen, luminescence. shares compounds with Mdm2-MdmX inh. AID 504607, 2011. hit rate 77% among 6,200;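 active means mean inhibition at 8 µM reaching about 37%, which flags the compound as non-specific, limit read from the data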;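 further: p53-null SaOS-2 cells with luciferase driven by a doxycycline-inducible promoter; compound on cells about two nights before reading with doxycycline added after day one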
# * marks the source's active call; other numbers are inactive results; · = not tested or not shown. Sampled rows, rich in hits. Any-hit rate of the full collection: about 5.3%.
SMILES,T cruzi inh,CSC inhib,NALP3 yeast inh,Calb FLC,Beta apoptosis,Mdm2-MdmX inh,Mdm2 MdmX conf,others
O=C(Cn1cc(S(=O)(=O)N2CCCC2)c(S(=O)(=O)N2CCCC2)c1)NCc1ccco1,-7.3,-6.9,15.6,1.3,-6.8,10.0,·,
CCCn1cc(CN2CCN(Cc3ccc(C)o3)C(CCO)C2)c(C)n1 (centres undefined),-2.1,-9.1,1.9,6.7,-0.9,16.1,·,
CCCC(=O)Nc1cc2c3c(c1)CCN3C(=O)CC2,-13.0,5.3,1.9,14.3,-5.9,14.4,·,
COc1ccccc1NS(=O)(=O)c1cccc(NC(=O)Nc2cccc(Cl)c2)c1,62.2*,-14.7,11.0,19.6,20.9,54.6*,48.7*,FLuc counter=45.7*
COC(=O)[C@@]1(C)[C@H]2C(=O)N(C)C(=O)[C@H]2[C@H]2CN=C(SCC(=O)c3ccccc3)N21,·,·,·,·,·,-6.0,·,
Cc1ccc(S(=O)(=O)NCc2ccc(C(=O)NCCCN3CCC(Cc4ccccc4)CC3)cc2)cc1,25.7,7.5,1.4,-15.8,27.1,75.1*,42.1*,FLuc counter=43.3*
O=C(CSCc1ccccc1Br)N/N=C/c1ccc(OCC(=O)N2CCCCC2)cc1,-8.2,-12.8,3.0,7.4,-0.9,10.0,·,
O=C(COC(=O)c1ccc(O)cc1)NCCc1c[nH]c2ccccc12,·,3.9,4.7,·,-1.6,-18.4,·,
COC(=O)/C(=C\Nc1ccc(Cl)c2ccccc12)c1ncc(C(F)(F)F)cc1Cl,6.5,-2.3,0.6,-3.7,0.1,58.8*,4.0,
CCOc1ccc(C(=O)Nc2ccc(S(=O)(=O)Nc3nccc(C)n3)cc2)cc1OCC,-10.3,3.7,11.5,1.6,3.1,18.0,·,
COc1ccc(NC2CCCN(C(=O)CCc3ccncc3)C2)cc1OC (centres undefined),1.2,·,8.4,-9.1,1.6,6.8,·,
COc1ccc(C(=O)Nc2cc(C)nn2-c2nc3ccccc3[nH]2)c(OC)c1,61.5*,-12.1,19.4,1.7,10.7,51.2*,32.6,
COc1ccc(C(=O)NCCCCc2ccccc2)cc1,-4.1,-1.5,34.9,-18.3,·,26.3,·,
CCN(CC)c1ncnc2ccc(Br)cc12,1.3,-12.3,25.4,3.0,-4.3,58.5*,52.0*,FLuc counter=37.9*
COC(=O)c1cccc(NC(=O)Nc2ccc(Cl)cc2)c1,-8.5,4.8,6.7,-14.5,8.4,18.1,·,
CCOC(=O)C1CCCN(C(=O)c2cc(-c3ccc(C)cc3)nc3ccccc23)C1 (centres undefined),14.7,5.9,0.7,-22.9,-5.0,3.4,·,
COc1ccccc1NC(=O)CSC1=NC(=O)C(Cc2ccccc2)C(=O)N1 (centres undefined),6.5,8.2,2.8,-1.6,·,-8.6,·,
S=c1[nH]nc(-c2ccco2)n1/N=C/C(Cl)=C/c1ccccc1,-68.9,82.9*,42.1,5.0,2.5,61.9*,-39.1,
COc1ccc(OC)c(Nc2ncnc3ccc(Br)cc23)c1,4.8,4.9,25.1,-2.0,-1.8,50.9*,34.9,
O=C(Sc1nnc(-c2ccccc2)o1)N1c2ccccc2Sc2ccccc21,31.8,·,31.6,-5.7,·,59.5*,22.1,
